In ChEMBL document CHEMBL1133721, “Antitumor polycyclic acridines. 7. Synthesis and biological properties of DNA affinic tetra- and pentacyclic acridines” (J Med Chem, 2000):

tested on: MCF7; experiment: Inhibitory activity against MCF7wt cell line using MTT assay; format: functional, cell-based; conditions: Homo sapiens
In short: (§1)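 Cells were grown in RPMI 1640 with 2 mM L-glutamine, penicillin/streptomycin and 10% heat-inactivated FCS. Drugs were taken from 10 mM DMSO stocks. Viability was read by MTT at 0.4 mg/mL final for 4 h at 37 °C, with formazan dissolved in DMSO plus glycine buffer and read at 550 nm. IC50 is the concentration halving absorbance versus untreated controls, taken from dose-response curves.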

SMILES | IC50 [µM]
Cc1ccc2c(c1)-c1cccc3nc4ccccc4c(c13)N2 | 0.18
c1ccc2c(c1)Nc1c3ccccc3nc3cccc-2c13 | 0.27
N#CCCCc1cnc2c3c(cccc13)Nc1ccccc1-2 | 0.27
Clc1ccc2c(c1)-c1cccc3nc4ccccc4c(c13)N2 | 1.67

Stronger by IC50, values ahead:

IC50 [µM] | SMILES
0.05 | Nc1ccc2c(c1)Nc1c3ccccc3nc3cccc-2c13
0.15 | c1ccc2c(c1)Nc1cccc3cc4[n+](c-2c13)CCC4

tested on: NCI-H358; experiment: Inhibitory activity against NCI-H358 cell line using MTT assay(mutant p53); format: functional, cell-based; conditions: Homo sapiens; in short: as §1

SMILES | IC50 [µM]
Cc1ccc2c(c1)-c1cccc3nc4ccccc4c(c13)N2 | 0.6
c1ccc2c(c1)Nc1c3ccccc3nc3cccc-2c13 | 0.46
N#CCCCc1cnc2c3c(cccc13)Nc1ccccc1-2 | 2.38
Clc1ccc2c(c1)-c1cccc3nc4ccccc4c(c13)N2 | 6.03

Next, values leading:

IC50 [µM] | SMILES
0.4 | Nc1ccc2c(c1)Nc1c3ccccc3nc3cccc-2c13
0.11 | c1ccc2c(c1)Nc1cccc3cc4[n+](c-2c13)CCC4

tested on: NCI-H322M; experiment: Inhibitory activity against NCI-H322 cell line using MTT assay(mutant p53); format: functional, cell-based; conditions: Homo sapiens; in short: as §1

SMILES | IC50 [µM]
Cc1ccc2c(c1)-c1cccc3nc4ccccc4c(c13)N2 | 0.84
c1ccc2c(c1)Nc1c3ccccc3nc3cccc-2c13 | 0.49
N#CCCCc1cnc2c3c(cccc13)Nc1ccccc1-2 | 2.27
Clc1ccc2c(c1)-c1cccc3nc4ccccc4c(c13)N2 | > 10

More lines, now with the values ahead:

IC50 [µM] | SMILES
0.14 | Nc1ccc2c(c1)Nc1c3ccccc3nc3cccc-2c13
0.17 | c1ccc2c(c1)Nc1cccc3cc4[n+](c-2c13)CCC4

tested on: NCI/ADR-RES; experiment: Inhibitory activity against MCF-7/adr cell line using MTT assay; format: functional, cell-based; conditions: Homo sapiens; in short: as §1

SMILES | IC50 [µM]
Nc1ccc2c(c1)Nc1c3ccccc3nc3cccc-2c13 | 0.355
c1ccc2c(c1)Nc1cccc3cc4[n+](c-2c13)CCC4 | 0.165
Cc1ccc2c(c1)-c1cccc3nc4ccccc4c(c13)N2 | 1.21
c1ccc2c(c1)Nc1c3ccccc3nc3cccc-2c13 | 0.63
N#CCCCc1cnc2c3c(cccc13)Nc1ccccc1-2 | 0.61
Clc1ccc2c(c1)-c1cccc3nc4ccccc4c(c13)N2 | 6.31

tested on: MDA-MB-231; experiment: Inhibitory activity against MDA-231 cell line using MTT assay (ER-,EGFR+,mutant p53); format: functional, cell-based; conditions: Homo sapiens; in short: as §1

SMILES | IC50 [µM]
Cc1ccc2c(c1)-c1cccc3nc4ccccc4c(c13)N2 | 0.55
c1ccc2c(c1)Nc1c3ccccc3nc3cccc-2c13 | 0.54
N#CCCCc1cnc2c3c(cccc13)Nc1ccccc1-2 | 0.96
Clc1ccc2c(c1)-c1cccc3nc4ccccc4c(c13)N2 | 5.45

Other lines, results leading:

IC50 [µM] | SMILES
0.23 | Nc1ccc2c(c1)Nc1c3ccccc3nc3cccc-2c13
0.19 | c1ccc2c(c1)Nc1cccc3cc4[n+](c-2c13)CCC4

tested on: NCI-H460; experiment: Inhibitory activity against H460pv8 cell line using MTT assay; format: functional, cell-based; conditions: Homo sapiens
In short: (§2)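 This is a 7-day MTT assay in RPMI 1640 with 2 mM L-glutamine, antibiotics and 10% heat-inactivated FCS. The H460pv8/eto variant was kept in 1 µM etoposide. MTT was used at 0.4 mg/mL final for 4 h at 37 °C, and formazan was dissolved in DMSO/glycine buffer and read at 550 nm. IC50 is the 50% absorbance reduction versus untreated controls, from dose-response curves.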

SMILES | IC50 [µM]
Cc1ccc2c(c1)-c1cccc3nc4ccccc4c(c13)N2 | 0.49
c1ccc2c(c1)Nc1c3ccccc3nc3cccc-2c13 | 0.32
N#CCCCc1cnc2c3c(cccc13)Nc1ccccc1-2 | 2.06
Clc1ccc2c(c1)-c1cccc3nc4ccccc4c(c13)N2 | 3.77

Further lines, results first:

IC50 [µM] | SMILES
0.05 | Nc1ccc2c(c1)Nc1c3ccccc3nc3cccc-2c13
0.13 | c1ccc2c(c1)Nc1cccc3cc4[n+](c-2c13)CCC4

tested on: NCI-H460; experiment: Inhibitory activity against NCI-H460 cell line using MTT assay(Wild type p53); format: functional, cell-based; conditions: Homo sapiens; in short: as §1

SMILES | IC50 [µM]
Cc1ccc2c(c1)-c1cccc3nc4ccccc4c(c13)N2 | 0.71
c1ccc2c(c1)Nc1c3ccccc3nc3cccc-2c13 | 0.52
N#CCCCc1cnc2c3c(cccc13)Nc1ccccc1-2 | 2.56
Clc1ccc2c(c1)-c1cccc3nc4ccccc4c(c13)N2 | 3.9

Other lines, results leading:

IC50 [µM] | SMILES
0.07 | Nc1ccc2c(c1)Nc1c3ccccc3nc3cccc-2c13
0.18 | c1ccc2c(c1)Nc1cccc3cc4[n+](c-2c13)CCC4

tested on: A549; experiment: Inhibitory activity against A549 cell line using MTT assay(Wild type p53); format: functional, cell-based; conditions: Homo sapiens; in short: as §1

SMILES | IC50 [µM]
Cc1ccc2c(c1)-c1cccc3nc4ccccc4c(c13)N2 | 0.81
c1ccc2c(c1)Nc1c3ccccc3nc3cccc-2c13 | 0.49
N#CCCCc1cnc2c3c(cccc13)Nc1ccccc1-2 | 2.57
Clc1ccc2c(c1)-c1cccc3nc4ccccc4c(c13)N2 | 7.1

Other lines, results leading:

IC50 [µM] | SMILES
0.08 | Nc1ccc2c(c1)Nc1c3ccccc3nc3cccc-2c13
0.16 | c1ccc2c(c1)Nc1cccc3cc4[n+](c-2c13)CCC4

tested on: ZR-75-1; experiment: Inhibitory activity against ZR-75-1 cell line using MTT assay (ER+,pgr+,mutant p53); format: functional, cell-based; conditions: Homo sapiens; in short: as §1

SMILES | IC50 [µM]
Nc1ccc2c(c1)Nc1c3ccccc3nc3cccc-2c13 | 0.03
c1ccc2c(c1)Nc1cccc3cc4[n+](c-2c13)CCC4 | 0.17
Cc1ccc2c(c1)-c1cccc3nc4ccccc4c(c13)N2 | 0.39
c1ccc2c(c1)Nc1c3ccccc3nc3cccc-2c13 | 0.85
N#CCCCc1cnc2c3c(cccc13)Nc1ccccc1-2 | 0.72
Clc1ccc2c(c1)-c1cccc3nc4ccccc4c(c13)N2 | 5.59

tested on: NCI-H226; experiment: Inhibitory activity against NCI-H226 cell line using MTT assay(mutant p53); format: functional, cell-based; conditions: Homo sapiens; in short: as §1

SMILES | IC50 [µM]
Cc1ccc2c(c1)-c1cccc3nc4ccccc4c(c13)N2 | 1.22
c1ccc2c(c1)Nc1c3ccccc3nc3cccc-2c13 | 0.75
N#CCCCc1cnc2c3c(cccc13)Nc1ccccc1-2 | 2.72
Clc1ccc2c(c1)-c1cccc3nc4ccccc4c(c13)N2 | > 10

Continued, values first:

IC50 [µM] | SMILES
0.17 | Nc1ccc2c(c1)Nc1c3ccccc3nc3cccc-2c13
0.22 | c1ccc2c(c1)Nc1cccc3cc4[n+](c-2c13)CCC4

tested on: F460pv8/eto; experiment: Inhibitory activity against […] using MTT assay; format: functional, cell-based; conditions: Homo sapiens; in short: as §2

SMILES | IC50 [µM]
Nc1ccc2c(c1)Nc1c3ccccc3nc3cccc-2c13 | 0.12
c1ccc2c(c1)Nc1cccc3cc4[n+](c-2c13)CCC4 | 0.1
Cc1ccc2c(c1)-c1cccc3nc4ccccc4c(c13)N2 | 0.49
c1ccc2c(c1)Nc1c3ccccc3nc3cccc-2c13 | 0.34
N#CCCCc1cnc2c3c(cccc13)Nc1ccccc1-2 | 1.09
Clc1ccc2c(c1)-c1cccc3nc4ccccc4c(c13)N2 | 6.47

tested on: NCI-H647; experiment: Inhibitory activity against NCI-H647 cell line using MTT assay(mutant p53); format: functional, cell-based; conditions: Homo sapiens; in short: as §1

SMILES | IC50 [µM]
Cc1ccc2c(c1)-c1cccc3nc4ccccc4c(c13)N2 | 0.8
c1ccc2c(c1)Nc1c3ccccc3nc3cccc-2c13 | 0.54
N#CCCCc1cnc2c3c(cccc13)Nc1ccccc1-2 | 2.92
Clc1ccc2c(c1)-c1cccc3nc4ccccc4c(c13)N2 | 5.3

Next, values leading:

IC50 [µM] | SMILES
0.08 | Nc1ccc2c(c1)Nc1c3ccccc3nc3cccc-2c13
0.12 | c1ccc2c(c1)Nc1cccc3cc4[n+](c-2c13)CCC4

tested on: T47D; experiment: Inhibitory activity against T47D cell line using MTT assay (ER+,mutant p53); format: functional, cell-based; conditions: Homo sapiens; in short: as §1

SMILES | IC50 [µM]
Cc1ccc2c(c1)-c1cccc3nc4ccccc4c(c13)N2 | 2.13
c1ccc2c(c1)Nc1c3ccccc3nc3cccc-2c13 | 0.69
N#CCCCc1cnc2c3c(cccc13)Nc1ccccc1-2 | 1.31
Clc1ccc2c(c1)-c1cccc3nc4ccccc4c(c13)N2 | 5.55

More lines, now with the values ahead:

IC50 [µM] | SMILES
0.27 | Nc1ccc2c(c1)Nc1c3ccccc3nc3cccc-2c13
0.16 | c1ccc2c(c1)Nc1cccc3cc4[n+](c-2c13)CCC4

tested on: MCF7; experiment: Inhibitory activity against MCF-7 wt cell line using MTT assay (ER+,pgR+,wildtype p53); format: functional, cell-based; conditions: Homo sapiens; in short: as §1

SMILES | IC50 [µM]
Cc1ccc2c(c1)-c1cccc3nc4ccccc4c(c13)N2 | 0.18
c1ccc2c(c1)Nc1c3ccccc3nc3cccc-2c13 | 0.27
N#CCCCc1cnc2c3c(cccc13)Nc1ccccc1-2 | 0.27
Clc1ccc2c(c1)-c1cccc3nc4ccccc4c(c13)N2 | 1.67

The next lines start with the values.

IC50 [µM] | SMILES
0.05 | Nc1ccc2c(c1)Nc1c3ccccc3nc3cccc-2c13
0.15 | c1ccc2c(c1)Nc1cccc3cc4[n+](c-2c13)CCC4

tested on: NCI-H460; experiment: Inhibitory activity against NCI-H460 cell line using MTT assay; format: functional, cell-based; conditions: Homo sapiens; in short: as §2

SMILES | IC50 [µM]
Cc1ccc2c(c1)-c1cccc3nc4ccccc4c(c13)N2 | 0.71
c1ccc2c(c1)Nc1c3ccccc3nc3cccc-2c13 | 0.52
N#CCCCc1cnc2c3c(cccc13)Nc1ccccc1-2 | 2.56
Clc1ccc2c(c1)-c1cccc3nc4ccccc4c(c13)N2 | 3.9

Other lines, results leading:

IC50 [µM] | SMILES
0.07 | Nc1ccc2c(c1)Nc1c3ccccc3nc3cccc-2c13
0.18 | c1ccc2c(c1)Nc1cccc3cc4[n+](c-2c13)CCC4

tested on: MDA-MB-468; experiment: Inhibitory activity against MDA-468 cell line using MTT assay (ER-, amplified EGFR, mutant p53); format: functional, cell-based; conditions: Homo sapiens; in short: as §1

SMILES | IC50 [µM]
Cc1ccc2c(c1)-c1cccc3nc4ccccc4c(c13)N2 | 0.17
c1ccc2c(c1)Nc1c3ccccc3nc3cccc-2c13 | 0.09
N#CCCCc1cnc2c3c(cccc13)Nc1ccccc1-2 | 0.32
Clc1ccc2c(c1)-c1cccc3nc4ccccc4c(c13)N2 | 0.31

More lines, now with the values ahead:

IC50 [µM] | SMILES
0.04 | Nc1ccc2c(c1)Nc1c3ccccc3nc3cccc-2c13
0.18 | c1ccc2c(c1)Nc1cccc3cc4[n+](c-2c13)CCC4

tested on: SK-BR-3; experiment: Inhibitory activity against SKBR-3 cell line using MTT assay (ER-amplified erB2,mutant p53); format: functional, cell-based; conditions: Homo sapiens; in short: as §1

SMILES | IC50 [µM]
Cc1ccc2c(c1)-c1cccc3nc4ccccc4c(c13)N2 | 0.45
c1ccc2c(c1)Nc1c3ccccc3nc3cccc-2c13 | 0.15
N#CCCCc1cnc2c3c(cccc13)Nc1ccccc1-2 | 0.42
Clc1ccc2c(c1)-c1cccc3nc4ccccc4c(c13)N2 | 1.03

The next lines start with the values.

IC50 [µM] | SMILES
0.02 | Nc1ccc2c(c1)Nc1c3ccccc3nc3cccc-2c13
0.12 | c1ccc2c(c1)Nc1cccc3cc4[n+](c-2c13)CCC4
